In brackets after ≈: the same amount, converted by molar mass.
What was measured:
Format in all cases: functional
[1] = tested on: Acinetobacter baumannii; test: Antimicrobial activity against Acinetobacter baumannii ATCC 19606 harboring plasmid PH98 by Etest method; conditions: ATCC 19606 = CIP 70.34 = JCM 6841
In short: (§1)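 MICs of β-lactams determined by Etest following the manufacturer's instructions. Reference strains A. baumannii ATCC 19606 and E. coli TOP10 were tested alongside transformants carrying the cloned blaOXA-143: ATCC 19606 with pPH98 and TOP10 with pPH-1. For pPH-1 constructs, TOP10 transformants were selected on 50 μg/ml amoxicillin plus 30 μg/ml kanamycin.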

[2] = tested on: Acinetobacter baumannii; test: Antimicrobial activity against Acinetobacter baumannii […] by Etest method
In short: (§2)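 Etest MICs were read following the manufacturer's instructions. A. baumannii 135040 is a blood-culture clinical isolate from a Brazilian ICU (2004); A. baumannii ATCC 19606 served as the reference strain.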

[3] = tested on: Escherichia coli; test: Antimicrobial activity against Escherichia coli TOP10 by Etest method; in short: as §1
[4] = tested on: Escherichia coli; test: Antimicrobial activity against Escherichia coli TOP10 harboring plasmid PH1 by Etest method; in short: as §1
[5] = tested on: Acinetobacter baumannii; test: Antimicrobial activity against Acinetobacter baumannii ATCC 19606 by Etest method; conditions: ATCC 19606 = CIP 70.34 = JCM 6841; in short: as §1
[6] = tested on: Escherichia coli; test: Antimicrobial activity against Escherichia coli TOP10 by Etest method in presence of 4 ug/ml beta-lactamase inhibitor clavulanic acid
In short: (§3)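 Susceptibility was read by Etest, following the manufacturer's instructions. E. coli TOP10 without plasmid served as the reference host strain.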

[7] = tested on: Escherichia coli; test: Antimicrobial activity against Escherichia coli TOP10 harboring plasmid PH1 by Etest method in presence of 4 ug/ml beta-lactamase inhibitor clavulanic acid; in short: as §1
[8] = tested on: Acinetobacter baumannii; test: Antimicrobial activity against Acinetobacter baumannii ATCC 19606 by Etest method in presence of 4 ug/ml beta-lactamase inhibitor clavulanic acid; conditions: ATCC 19606 = CIP 70.34 = JCM 6841; in short: as §2
[9] = tested on: Acinetobacter baumannii; test: Antimicrobial activity against Acinetobacter baumannii […] by Etest method in presence of 4 ug/ml beta-lactamase inhibitor clavulanic acid; in short: as §2
[10] = tested on: Acinetobacter baumannii; test: Antimicrobial activity against Acinetobacter baumannii ATCC 19606 harboring plasmid PH98 by Etest method in presence of 4 ug/ml beta-lactamase inhibitor clavulanic acid; conditions: ATCC 19606 = CIP 70.34 = JCM 6841; in short: as §1
[11] = tested on: Acinetobacter baumannii; test: Antimicrobial activity against Acinetobacter baumannii […] by Etest method in presence of 4 ug/ml beta-lactamase inhibitor Tazobactam; in short: as §2
[12] = tested on: Acinetobacter baumannii; test: Antimicrobial activity against Acinetobacter baumannii ATCC 19606 harboring plasmid PH98 by Etest method in presence of 4 ug/ml beta-lactamase inhibitor Tazobactam; conditions: ATCC 19606 = CIP 70.34 = JCM 6841
In short: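 Susceptibility by Etest, run according to the manufacturer's instructions. The recipient strain is A. baumannii ATCC 19606 carrying recombinant plasmid pPH98. The same strain without the plasmid served as the reference. MICs for this strain were also determined by agar dilution following CLSI guidelines.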

[13] = tested on: Escherichia coli; test: Antimicrobial activity against Escherichia coli TOP10 harboring plasmid PH1 by Etest method in presence of 4 ug/ml beta-lactamase inhibitor Tazobactam
In short: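 Susceptibility was read by Etest, following the manufacturer's instructions. The test strain was E. coli TOP10 carrying recombinant plasmid pPH-1, which expresses blaOXA-143 from A. baumannii clinical isolate 135040 at a high level. The gene was introduced by Zero Blunt TOPO cloning, and transformants were selected on 50 μg/ml amoxicillin plus 30 μg/ml kanamycin.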

[14] = tested on: Escherichia coli; test: Antimicrobial activity against Escherichia coli TOP10 by Etest method in presence of 4 ug/ml beta-lactamase inhibitor Tazobactam; in short: as §3
[15] = tested on: Acinetobacter baumannii; test: Antimicrobial activity against Acinetobacter baumannii ATCC 19606 by Etest method in presence of 4 ug/ml beta-lactamase inhibitor Tazobactam; conditions: ATCC 19606 = CIP 70.34 = JCM 6841; in short: as §2

SMILES | MIC [1] | MIC [2] | MIC [3] | MIC [4] | MIC [5] | MIC [6] | MIC [7] | MIC [8] | MIC [9] | MIC [10] | MIC [11] | MIC [12] | MIC [13] | MIC [14] | MIC [15]
C[C@@H](O)[C@H]1C(=O)N2C(C(=O)O)=C(S[C@@H]3CN[C@H](C(=O)N(C)C)C3)[C@H](C)[C@H]12 [MEROPENEM] | 32 µg/mL (≈ 83.4 µM) | > 32 µg/mL | 0.12 µg/mL (≈ 0.313 µM) | 2 µg/mL (≈ 5.22 µM) | 0.19 µg/mL (≈ 0.495 µM) |  |  |  |  |  |  |  |  |  | 
CC1(C)S[C@@H]2[C@H](NC(=O)[C@H](N)c3ccc(O)cc3)C(=O)N2[C@H]1C(=O)O [AMOXICILLIN] | > 256 µg/mL | > 256 µg/mL | 4 µg/mL (≈ 10.9 µM) | > 512 µg/mL | 32 µg/mL (≈ 87.6 µM) | 4 µg/mL | > 512 µg/mL | 8 µg/mL | > 256 µg/mL | > 256 µg/mL |  |  |  |  | 
CC1(C)S[C@@H]2[C@H](NC(=O)[C@H](C(=O)O)c3ccsc3)C(=O)N2[C@H]1C(=O)O [TICARCILLIN] | > 256 µg/mL | > 256 µg/mL | 4 µg/mL (≈ 10.4 µM) | 128 µg/mL (≈ 333 µM) | 4 µg/mL (≈ 10.4 µM) |  |  |  |  |  |  |  |  |  | 
C[C@@H](O)[C@H]1C(=O)N2C(C(=O)O)=C(SCCNC=N)C[C@H]12 [IMIPENEM ANHYDROUS] | 32 µg/mL (≈ 107 µM) | > 32 µg/mL |  | 2 µg/mL (≈ 6.68 µM) | 0.19 µg/mL (≈ 0.635 µM) |  |  |  |  |  |  |  |  |  | 
CO/N=C(\C(=O)N[C@@H]1C(=O)N2C(C(=O)[O-])=C(C[N+]3(C)CCCC3)CS[C@H]12)c1csc(N)n1 [CEFEPIME] | 2 µg/mL (≈ 4.16 µM) | 4 µg/mL (≈ 8.32 µM) |  | 0.12 µg/mL (≈ 0.25 µM) | 1 µg/mL (≈ 2.08 µM) |  |  |  |  |  |  |  |  |  | 
CC(C)(O/N=C(\C(=O)N[C@@H]1C(=O)N2C(C(=O)[O-])=C(C[n+]3ccccc3)CS[C@H]12)c1csc(N)n1)C(=O)O [CEFTAZIDIME] | 2 µg/mL (≈ 3.66 µM) | 256 µg/mL (≈ 468 µM) | 0.06 µg/mL (≈ 0.11 µM) | 0.12 µg/mL (≈ 0.22 µM) | 2 µg/mL (≈ 3.66 µM) |  |  |  |  |  |  |  |  |  | 
CCN1CCN(C(=O)N[C@@H](C(=O)N[C@@H]2C(=O)N3[C@@H]2SC(C)(C)[C@@H]3C(=O)O)c2ccccc2)C(=O)C1=O [PIPERACILLIN] | 16 µg/mL (≈ 30.9 µM) | > 256 µg/mL | 1 µg/mL (≈ 1.93 µM) | 8 µg/mL (≈ 15.5 µM) | 4 µg/mL (≈ 7.73 µM) |  |  |  |  |  | > 256 µg/mL | 8 µg/mL | 2 µg/mL | 0.5 µg/mL | 4 µg/mL
CO/N=C(\C(=O)N[C@@H]1C(=O)N2C(C(=O)O)=C(COC(C)=O)CS[C@H]12)c1csc(N)n1 [CEFOTAXIME] | 16 µg/mL (≈ 35.1 µM) | > 256 µg/mL | 0.12 µg/mL (≈ 0.263 µM) | 0.12 µg/mL (≈ 0.263 µM) | 8 µg/mL (≈ 17.6 µM) |  |  |  |  |  |  |  |  |  | 
